Experimental data reported in ChEMBL document CHEMBL4665633, “Cereblon versus VHL: Hijacking E3 ligases against each other using PROTACs” (Bioorg Med Chem, 2019).
Active and inactive are the calls of the source. No cut-off for these calls is given here.

Assays:
Format in all cases: cell-based
[1] = molecular target: T1, Protein cereblon/von Hippel-Lindau disease tumor suppressor (Homo sapiens, UniProt P40337+Q96SW2); test: Protac activity at VHL/CRBN in human HeLa cells assessed as pVHL30 protein abundance at 1 uM after 4 hrs by Western blot analysis relative to DMSO
Method in brief: (§1)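 HeLa cells seeded overnight, then exposed to 1 µM compound (0.1% v/v DMSO final) over a time course. Cells were DPBS-washed and RIPA-lysed with protease inhibitors and benzonase; equal protein was loaded. Immunoblots for CRBN and VHL isoforms were quantified against β-tubulin and reported relative to the averaged 0.1% DMSO vehicle.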

[2] = molecular target: T1, Protein cereblon/von Hippel-Lindau disease tumor suppressor; test: Protac activity at VHL/CRBN in human HeLa cells assessed as induction of VHL degradation at 1 uM after 4 hrs by Western blot analysis
Method in brief: (§2)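 HeLa cells (5 × 10⁵, DMEM + 10% FBS, 37 °C, 5% CO₂, ≤30 passages) seeded overnight, then treated 4 h with compound at single or graded concentrations (0.1% v/v DMSO final). RIPA lysates equalised by Bradford; SDS-PAGE and anti-CRBN/anti-VHL immunoblots; bands normalised to β-tubulin and expressed as % of mean DMSO vehicle. DC₅₀ from fit of band intensity versus log[concentration].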

[3] = molecular target: T1, Protein cereblon/von Hippel-Lindau disease tumor suppressor; test: Protac activity at VHL/CRBN in human HeLa cells assessed as CRBN protein abundance at 10 nM after 4 hrs by Western blot analysis relative to DMSO; method in brief: as §2
[4] = molecular target: T1, Protein cereblon/von Hippel-Lindau disease tumor suppressor; test: Protac activity at VHL/CRBN in human HeLa cells assessed as CRBN protein abundance at 1 uM after 4 hrs by Western blot analysis relative to DMSO; method in brief: as §1
[5] = molecular target: T1, Protein cereblon/von Hippel-Lindau disease tumor suppressor; test: Protac activity at VHL/CRBN in human HeLa cells assessed as pVHL19 protein abundance at 1 uM after 4 hrs by Western blot analysis relative to DMSO; method in brief: as §1
[6] = molecular target: T1, Protein cereblon/von Hippel-Lindau disease tumor suppressor; test: Protac activity at VHL/CRBN in human HeLa cells assessed as pVHL30 protein abundance at 10 nM after 4 hrs by Western blot analysis relative to DMSO; method in brief: as §2
[7] = molecular target: T1, Protein cereblon/von Hippel-Lindau disease tumor suppressor; test: Protac activity at VHL/CRBN in human HeLa cells assessed as pVHL19 protein abundance at 10 nM after 4 hrs by Western blot analysis relative to DMSO; method in brief: as §2
[8] = molecular target: T1, Protein cereblon/von Hippel-Lindau disease tumor suppressor; test: Protac activity at VHL/CRBN in HEK293 cells assessed as CRBN protein abundance after 4 hrs by Western blot analysis relative to DMSO
Method in brief: (§3)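 HEK293 cells (DMEM, 10% FBS, penicillin/streptomycin, L-glutamine; 37 °C, 5% CO2; ≤30 passages) seeded at 1 × 10⁶ per well overnight, then treated with compound at 0.1% v/v final DMSO. Cells were lysed in RIPA with protease inhibitors and benzonase, then clarified. Equal Bradford-quantified protein was immunoblotted for CRBN/VHL. Bands were normalised to β-tubulin and expressed as % of mean 0.1% DMSO vehicle.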

[9] = molecular target: T1, Protein cereblon/von Hippel-Lindau disease tumor suppressor; test: Protac activity at VHL/CRBN in human HeLa cells assessed as CRBN protein abundance after 4 hrs by Western blot analysis relative to DMSO
Method in brief: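 HeLa cells (DMEM, 10% FBS, penicillin/streptomycin, L-glutamine; 37 °C, 5% CO2) seeded at 5 × 10⁵ per well overnight, then treated in 0.1% v/v final DMSO. Cells were lysed in RIPA with protease inhibitors and benzonase, and equal protein was run on SDS-PAGE/nitrocellulose blots probed with anti-CRBN. Bands were normalised to β-tubulin and expressed relative to mean 0.1% DMSO vehicle.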

[10] = molecular target: T1, Protein cereblon/von Hippel-Lindau disease tumor suppressor; test: Protac activity at VHL/CRBN in HEK293 cells assessed as pVHL19 protein abundance after 4 hrs by Western blot analysis relative to DMSO; method in brief: as §3
[11] = molecular target: T1, Protein cereblon/von Hippel-Lindau disease tumor suppressor; test: Protac activity at VHL/CRBN in HEK293 cells assessed as pVHL19 protein abundance at 1 uM after 4 hrs by Western blot analysis relative to DMSO; method in brief: as §3
[12] = molecular target: T1, Protein cereblon/von Hippel-Lindau disease tumor suppressor; test: Protac activity at VHL/CRBN in HEK293 cells assessed as pVHL30 protein abundance at 1 uM after 24 hrs by Western blot analysis relative to DMSO; method in brief: as §3
[13] = molecular target: T1, Protein cereblon/von Hippel-Lindau disease tumor suppressor; test: Protac activity at VHL/CRBN in human HeLa cells assessed as pVHL30 protein abundance after 4 hrs by Western blot analysis relative to DMSO; method in brief: as §2
[14] = molecular target: T1, Protein cereblon/von Hippel-Lindau disease tumor suppressor; test: Protac activity at VHL/CRBN in human HeLa cells assessed as pVHL30 protein abundance at 1 uM after 24 hrs by Western blot analysis relative to DMSO; method in brief: as §1
[15] = molecular target: T1, Protein cereblon/von Hippel-Lindau disease tumor suppressor; test: Protac activity at VHL/CRBN in HEK293 cells assessed as pVHL30 protein abundance at 1 uM after 4 hrs by Western blot analysis relative to DMSO; method in brief: as §3
[16] = molecular target: T1, Protein cereblon/von Hippel-Lindau disease tumor suppressor; test: Protac activity at VHL/CRBN in HEK293 cells assessed as pVHL19 protein abundance at 1 uM after 24 hrs by Western blot analysis relative to DMSO; method in brief: as §3
[17] = molecular target: T1, Protein cereblon/von Hippel-Lindau disease tumor suppressor; test: Protac activity at VHL/CRBN in HEK293 cells assessed as pVHL30 protein abundance after 4 hrs by Western blot analysis relative to DMSO; method in brief: as §3
[18] = molecular target: T1, Protein cereblon/von Hippel-Lindau disease tumor suppressor; test: Protac activity at VHL/CRBN in HEK293 cells assessed as CRBN protein abundance at 1 uM after 24 hrs by Western blot analysis relative to DMSO; method in brief: as §3
[19] = molecular target: T1, Protein cereblon/von Hippel-Lindau disease tumor suppressor; test: Protac activity at VHL/CRBN in human HeLa cells assessed as pVHL19 protein abundance after 4 hrs by Western blot analysis relative to DMSO; method in brief: as §2
[20] = molecular target: T1, Protein cereblon/von Hippel-Lindau disease tumor suppressor; test: Protac activity at VHL/CRBN in human HeLa cells assessed as pVHL19 protein abundance at 1 uM after 24 hrs by Western blot analysis relative to DMSO; method in brief: as §1
[21] = molecular target: T1, Protein cereblon/von Hippel-Lindau disease tumor suppressor; test: Protac activity at VHL/CRBN in human HeLa cells assessed as CRBN protein abundance at 1 uM after 24 hrs by Western blot analysis relative to DMSO; method in brief: as §1
[22] = molecular target: T1, Protein cereblon/von Hippel-Lindau disease tumor suppressor; test: Protac activity at VHL/CRBN in HEK293 cells assessed as CRBN protein abundance at 1 uM after 4 hrs by Western blot analysis relative to DMSO; method in brief: as §3
[23] = molecular target: T1, Protein cereblon/von Hippel-Lindau disease tumor suppressor; test: Protac activity at VHL/CRBN in human HeLa cells assessed as induction of CRBN degradation at 1 uM after 4 hrs by Western blot analysis relative to control; method in brief: as §2

T1 sequence (P40337 whole entry, looked up, canonical isoform): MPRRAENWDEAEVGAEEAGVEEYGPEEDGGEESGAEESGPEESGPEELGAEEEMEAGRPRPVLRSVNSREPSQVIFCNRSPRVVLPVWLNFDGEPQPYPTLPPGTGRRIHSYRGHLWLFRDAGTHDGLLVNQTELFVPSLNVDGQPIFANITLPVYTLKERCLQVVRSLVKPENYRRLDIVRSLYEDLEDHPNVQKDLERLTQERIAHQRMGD
T1 sequence (Q96SW2 whole entry, looked up, canonical isoform): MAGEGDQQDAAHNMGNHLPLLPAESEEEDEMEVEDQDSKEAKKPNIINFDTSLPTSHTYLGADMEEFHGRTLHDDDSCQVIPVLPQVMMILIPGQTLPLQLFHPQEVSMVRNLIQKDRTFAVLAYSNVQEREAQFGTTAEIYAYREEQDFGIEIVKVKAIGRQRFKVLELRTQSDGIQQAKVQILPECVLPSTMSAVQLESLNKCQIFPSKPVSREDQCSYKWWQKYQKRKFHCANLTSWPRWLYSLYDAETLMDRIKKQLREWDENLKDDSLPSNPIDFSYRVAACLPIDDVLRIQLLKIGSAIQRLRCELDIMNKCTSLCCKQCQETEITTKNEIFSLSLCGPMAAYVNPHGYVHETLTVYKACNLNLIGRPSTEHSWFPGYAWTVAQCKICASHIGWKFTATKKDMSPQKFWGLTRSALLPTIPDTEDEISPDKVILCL

SMILES | Activity [1] [%] | Activity [2] | Activity [3] [%] | Activity [4] [%] | Activity [5] [%] | Activity [6] [%] | Activity [7] [%] | other results
Cc1ncsc1-c1ccc(CNC(=O)[C@@H]2C[C@@H](O)CN2C(=O)[C@@H](NC(=O)COCCOCCOCCOCCOCCOCCOCCOCCOCC(=O)NCCNc2cccc3c2C(=O)N(C2CCC(=O)NC2=O)C3=O)C(C)(C)C)cc1 (some centres undefined) | 91 | inactive | 82 | 91 | 95 | 54 | 99 | 
Cc1ncsc1-c1ccc(CNC(=O)[C@@H]2C[C@@H](O)CN2C(=O)[C@@H](NC(=O)COCCCCCCOCC(=O)NCCNc2cccc3c2C(=O)N(C2CCC(=O)NC2=O)C3=O)C(C)(C)C)cc1 (some centres undefined) | 75 | inactive | 75 | 65 | 100 | 50 | 101 | 
Cc1ncsc1-c1ccc(CNC(=O)[C@@H]2C[C@@H](O)CN2C(=O)[C@@H](NC(=O)COCCOCCOCCOCCOCCOCC(=O)N[C@H](C(=O)N2C[C@H](O)C[C@H]2C(=O)NCc2ccc(-c3scnc3C)cc2)C(C)(C)C)C(C)C)cc1 | 1 | inactive | 87 | 103 | 97 | 0 | 97 | Activity [8]: 100%; Activity [9]: 99%; Activity [10]: 95%; Activity [11]: 95%; Activity [12]: 3%; Activity [13]: 0%; Activity [14]: 11%; Activity [15]: 1%; Activity [16]: 99%; Activity [17]: 6%; Activity [18]: 109%; Activity [19]: 100%; Activity [20]: 122%; Activity [21]: 118%; Activity [22]: 102%
O=C1CCC(N2C(=O)c3cccc(NCCOCCOCCNc4cccc5c4C(=O)N(C4CCC(=O)NC4=O)C5=O)c3C2=O)C(=O)N1 (centres undefined) | 87 | inactive | 38 | 34 | 100 | 95 | 95 | Activity [8]: 52%; Activity [9]: 40%; Activity [10]: 94%; Activity [11]: 97%; Activity [12]: 96%; Activity [13]: 109%; Activity [14]: 102%; Activity [15]: 99%; Activity [16]: 99%; Activity [17]: 95%; Activity [18]: 25%; Activity [19]: 104%; Activity [20]: 107%; Activity [21]: 29%; Activity [22]: 37%
Cc1ncsc1-c1ccc(CNC(=O)[C@@H]2C[C@@H](O)CN2C(=O)[C@@H](NC(=O)C2(F)CC2)C(C)(C)C)c(OCCCCC(=O)NCCNc2cccc3c2C(=O)N(C2CCC(=O)NC2=O)C3=O)c1 (some centres undefined) | 126 | inactive | 80 | 95 | 134 | 64 | 100 | 
Cc1ncsc1-c1ccc(CNC(=O)[C@@H]2C[C@@H](O)CN2C(=O)[C@@H](NC(=O)C2(F)CC2)C(C)(C)C)c(OCCOCCOCCOCCOCCOCC(=O)NCCNc2cccc3c2C(=O)N(C2CCC(=O)NC2=O)C3=O)c1 (some centres undefined) | 77 | inactive | 86 | 46 | 103 | 76 | 89 | Activity [23]: 54%

Now from value to compound, other results behind:

Activity [1] [%] | Activity [2] | Activity [3] [%] | Activity [4] [%] | Activity [5] [%] | Activity [6] [%] | Activity [7] [%] | SMILES | other results
113 | inactive | 94 | 71 | 115 | 76 | 97 | Cc1ncsc1-c1ccc(CNC(=O)[C@@H]2C[C@@H](O)CN2C(=O)[C@@H](NC(=O)C2(F)CC2)C(C)(C)C)c(OCCOCCOCCOCC(=O)NCCNc2cccc3c2C(=O)N(C2CCC(=O)NC2=O)C3=O)c1 (some centres undefined) | 
110 | inactive | 82 | 68 | 112 | 87 | 89 | Cc1ncsc1-c1ccc(CNC(=O)[C@@H]2C[C@@H](O)CN2C(=O)[C@@H](NC(=O)C2(F)CC2)C(C)(C)SCCOCCOCCOCCOCCOCC(=O)NCCNc2cccc3c2C(=O)N(C2CCC(=O)NC2=O)C3=O)cc1 (some centres undefined) | 
104 | inactive | 78 | 71 | 121 | 75 | 87 | Cc1ncsc1-c1ccc(CNC(=O)[C@@H]2C[C@@H](O)CN2C(=O)[C@@H](NC(=O)C2(F)CC2)C(C)(C)SCCOCCOCCOCC(=O)NCCNc2cccc3c2C(=O)N(C2CCC(=O)NC2=O)C3=O)cc1 (some centres undefined) | 
89 | inactive | 91 | 91 | 102 | 104 | 94 | Cc1ncsc1-c1ccc(CNC(=O)[C@@H]2C[C@@H](O)CN2C(=O)[C@@H](NC(=O)COCCOCCOCC(=O)NCCNc2cccc3c2C(=O)N(C2CCC(=O)NC2=O)C3=O)C(C)(C)C)cc1 (some centres undefined) | 
95 | inactive | 81 | 94 | 103 | 53 | 92 | Cc1ncsc1-c1ccc(CNC(=O)[C@@H]2C[C@@H](O)CN2C(=O)[C@@H](NC(=O)COCCOCCOCCOCCOCC(=O)NCCNc2cccc3c2C(=O)N(C2CCC(=O)NC2=O)C3=O)C(C)(C)C)cc1 (some centres undefined) | 
114 | inactive | 82 | 81 | 117 | 53 | 93 | Cc1ncsc1-c1ccc(CNC(=O)[C@@H]2C[C@@H](O)CN2C(=O)[C@@H](NC(=O)C2(F)CC2)C(C)(C)SCCCCC(=O)NCCNc2cccc3c2C(=O)N(C2CCC(=O)NC2=O)C3=O)cc1 (some centres undefined) | 
96 | inactive | 85 | 86 | 97 | 80 | 93 | Cc1ncsc1-c1ccc(CNC(=O)[C@@H]2C[C@@H](O)CN2C(=O)[C@@H](NC(=O)COCCOCCOCCOCCOCCOCC(=O)NCCNc2cccc3c2C(=O)N(C2CCC(=O)NC2=O)C3=O)C(C)(C)C)cc1 (some centres undefined) | 
101 | inactive | 91 | 94 | 103 | 67 | 98 | Cc1ncsc1-c1ccc(CNC(=O)[C@@H]2C[C@@H](O)CN2C(=O)[C@@H](NC(=O)COCCOCCOCCOCC(=O)NCCNc2cccc3c2C(=O)N(C2CCC(=O)NC2=O)C3=O)C(C)(C)C)cc1 (some centres undefined) | 
